# Source: ChEMBL document CHEMBL4680166, “Dual-functional conjugates improving cancer immunochemotherapy by inhibiting tubulin polymerization and indoleamine-2,3-dioxygenase” (Eur J Med Chem, 2020)
# pIC50: −log10 of the molar value. Activity calls are given as the source filed them. No cut-off for these calls is given here.
# Tests used:
# [1] = tested on: A549; assay: Anticancer activity against human A549 cells assessed as inhibition of cell proliferation measured after 72 hrs by MTT assay; type: functional, cell-based; settings: A549, 72 h
# Outline: (§1)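 Cells (A549, PC-3, HeLa, HUVEC) grown in DMEM with 10% FBS at 37 °C, 5% CO₂. Seeded at 5 × 10⁴ cells/well and allowed 24 h to attach, then exposed 72 h to a concentration series from DMSO stocks. MTT was added for 4 h and formazan dissolved in DMSO, read at 490 nm. Survival taken relative to untreated control. IC50 by Bliss method, three repeats.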
# [2] = Toxicity in BALB/c nude mouse transfected with human HeLa cells assessed as lung damage at 30 mg/kg/day, iv for 21 days by H&E staining based immunohistochemistry; type: organism-based; settings: in vivo, 504 h, time 21 day
# Outline: (§2)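 HeLa xenografts were grown s.c. in male BALB/c nude mice, which received i.v. tail-vein doses once daily for 21 days in Tween 80/saline vehicle, with saline controls. After 3 weeks the mice were sacrificed. Organs from one mouse per group were fixed in 4% paraformaldehyde, paraffin-embedded and sectioned. Sections were dewaxed, stained with Harris hematoxylin and eosin-phloxine, and examined microscopically for histopathologic changes.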
# [3] = Toxicity in BALB/c nude mouse transfected with human HeLa cells assessed as kidney damage at 30 mg/kg/day, iv for 21 days by H&E staining based immunohistochemistry; type: organism-based; settings: in vivo, 504 h, time 21 day; outline: as §2
# [4] = tested on: HeLa; assay: Inhibition of IDO1 expression in hIFNgamma-stimulated human HeLa cells at 0.5 uM measured after 24 hrs by western blot assay; type: functional
# Outline: (§3)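 HeLa cells were treated 24 h at 37 °C and lysed in buffer containing PMSF. Protein quantified by BCA, equal amounts separated by SDS-PAGE and transferred to nitrocellulose. Blocked in 5% milk, primary antibodies overnight at 4 °C, peroxidase secondary 2 h at 25 °C. Detection by chemiluminescence, β-actin as loading control.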
# [5] = tested on: HeLa; assay: Potency index, ratio of CA-4 IC50 to test compound IC50 for anticancer activity against human HeLa cells after 72 hrs by MTT assay; type: functional
# [6] = tested on: HeLa; assay: Inhibition of cell migration in human HeLa cells at 0.5 uM measured after 24 hrs by wound healing assay (reference value: 61%); type: functional
# Outline: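 Confluent HeLa monolayers were scratched with a pipette tip and washed with ice-cold PBS. Incubated 24 h at 37 °C in DMEM/10% FBS containing compound. Wounds were photographed at 0 and 24 h and migration distance measured manually.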
# [7] = Toxicity in BALB/c nude mouse transfected with human HeLa cells assessed as liver damage at 30 mg/kg/day, iv for 21 days by H&E staining based immunohistochemistry; type: organism-based; settings: in vivo, 504 h, time 21 day; outline: as §2
# [8] = tested on: HeLa; assay: Antitumor activity against human HeLa cells xenografted in BALB/c mouse assessed as inhibition of tumor volume at 15 mg/kg/day, iv administered for 21 days by caliper analysis; type: functional; settings: 504 h, time 21 day
# Outline: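 Male BALB/c nude mice, five weeks old, 18-22 g. Inoculated subcutaneously in the right armpit with 1 × 10⁷ HeLa cells/0.1 mL. At 120-150 mm³, randomized to four groups of five. Once-daily tail-vein injection for 21 days in Tween 80/physiological saline; controls received saline. Tumor volume measured every 2 days by caliper, V = AB²/2.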
# [9] = Toxicity in BALB/c nude mouse transfected with human HeLa cells assessed as spleen damage at 15 mg/kg/day, iv for 21 days by H&E staining based immunohistochemistry; type: organism-based; settings: in vivo, 504 h, time 21 day
# Outline: (§4)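 After 3 weeks of daily iv dosing of HeLa-xenografted nude mice, organs were taken from one mouse per group. Fixed in 4% paraformaldehyde, paraffin-embedded and sectioned. Stained with Harris hematoxylin and eosin-phloxine, then examined microscopically for histopathology.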
# [10] = tested on: HeLa; assay: Induction of cell cycle arrest in human HeLa cells assessed as accumulation at G1 phase at 0.5 uM measured after 24 hrs by propidium iodide/RNAse staining based flow cytometry (reference value: 61.5%); type: functional
# [11] = tested on: HeLa; assay: Induction of apoptosis in human HeLa cells assessed as down regulation of Bcl-2 protein expression at 0.5 uM measured after 24 hrs by western blot analysis; type: functional, cell-based; outline: as §3
# [12] = Toxicity in BALB/c nude mouse transfected with human HeLa cells assessed as kidney damage at 15 mg/kg/day, iv for 21 days by H&E staining based immunohistochemistry; type: organism-based; settings: in vivo, 504 h, time 21 day; outline: as §4
# [13] = Toxicity in BALB/c nude mouse transfected with human HeLa cells assessed as spleen damage at 30 mg/kg/day, iv for 21 days by H&E staining based immunohistochemistry; type: organism-based; settings: in vivo, 504 h, time 21 day; outline: as §2
# [14] = Toxicity in BALB/c nude mouse transfected with human HeLa cells assessed as body weight changes at 30 mg/kg/day, iv for 21 days; type: organism-based; settings: in vivo, 504 h, time 21 day
# Outline: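 Five-week-old male BALB/c nude mice (18-22 g) were inoculated s.c. in the right armpit with HeLa cells (1 × 10⁷ cells/0.1 mL/mouse). At a tumour volume of 120-150 mm³, mice were randomised, five per group. Dosing was i.v. via the tail vein once daily for 21 days, in Tween 80/physiological saline; controls got an equal volume of saline. Body weight was recorded every 2 days.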
# [15] = tested on: HeLa; assay: Induction of apoptosis in human HeLa cells assessed as cell membrane integrity loss, chromatin condensation and apoptotic body formation by measuring strengthened orange fluorescence intensity at 0.5 uM measured after 24 hrs by AO/EB dual staining based fluorescence microscopy; type: functional
# [16] = Toxicity in BALB/c nude mouse transfected with human HeLa cells assessed as liver damage at 15 mg/kg/day, iv for 21 days by H&E staining based immunohistochemistry; type: organism-based; settings: in vivo, 504 h, time 21 day; outline: as §4
# [17] = tested on: PC-3; assay: Anticancer activity against human PC3 cells assessed as inhibition of cell proliferation measured after 72 hrs by MTT assay; type: functional, cell-based; settings: PC-3, 72 h; outline: as §1
# [18] = target: Tubulin (Homo sapiens) (UniProt P68371+Q9H4B7+P0DPH7+P68366+Q13509+Q71U36+P04350+Q3ZCM7+P07437+P68363+Q9BQE3+Q6PEY2+Q13885+Q9BVA1+Q9BUF5); assay: Inhibition of tubulin polymerization in human HeLa cells assessed as disruption of microtubule network organization measured after 24 hrs by DAPI staining based immunofluorescence method; type: cell-based; settings: dose 0.1-0.5 µM
# Outline: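 HeLa cells in six-well plates were treated 24 h. Fixed in 4% paraformaldehyde (37 °C, 15 min), permeabilised with 0.5% Triton X-100 and blocked with 10% goat serum. Incubated with α-tubulin primary antibody overnight, then fluorescent secondary antibody 1 h, with DAPI for nuclei. Imaged by confocal microscopy.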
structure (smiles),measurement,setting,value
COc1ccc(/C=C\c2cc(OC)c(OC)c(OC)c2)cc1OC(=O)c1cccc(Cn2cc(CCOC(=O)[C@H](N)Cc3cn(C)c4ccccc34)nn2)c1,pIC50,[1],6.66
same,Activity,[2],Non-Toxic
same,Activity,[3],Non-Toxic
same,inhibition,[4],Active
same,fold change (FC),[5],3
same,inhibition at 0.5 µM,[6],88%
same,Activity,[7],Non-Toxic
same,inhibition in vivo at 15 mg/kg/day,[8],50.7%
same,Activity,[9],Non-Toxic
same,Activity,[10],6.69%
same,Activity,[11],Active
same,Activity,[12],Non-Toxic
same,Activity,[13],Non-Toxic
same,Activity,[14],Non-Toxic
same,Activity,[15],Active
same,Activity,[16],Non-Toxic
same,pIC50,[17],6.34
same,inhibition,[18],Dose-dependent effect
